Calls of active or inactive are those of the source. No cut-off for these calls is given here.
Assays:
[1] = (§1) Antiviral activity against Influenza A virus (A/California/04/2009(H1N1)) ATCC VR-1737 infected in MDCK cells assessed as reduction in virus-induced cytopathic effect incubated for 48 hrs by Cell-titer-Glo luminescence assay; format: functional, cell-based; details: ATCC VR-1737, MDCK
Outline: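 MDCK cells at 80% confluence were exposed to virus plus a range of inhibitor concentrations for 48 h at 37 °C, 5% CO2. CPE and cell viability were then read by CellTiter-Glo luminescence.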

[2] = as §1, with “Selectivity index, ratio of CC50 for cytotoxicity in mouse NIH/3T3 cells assessed as reduction in cell viability incubated for 12 hrs by MTT assay to EC50 for antiviral” for “Antiviral”; format: toxicity, cell-based; details: read-out: Ratio CC50/EC50
[3] = Cytotoxicity in mouse NIH/3T3 cells assessed as reduction in cell viability incubated for 12 hrs by MTT assay; format: cell-based, NIH3T3
[4] = as §1, with “Selectivity index, ratio of CC50 for cytotoxicity in MDCK cells assessed as reduction in cell viability incubated for 12 hrs by MTT assay to EC50 for antiviral” for “Antiviral”; format: toxicity, cell-based; details: dog, read-out: Ratio CC50/EC50
[5] = Cytotoxicity in MDCK cells assessed as reduction in cell viability incubated for 12 hrs by MTT assay; format: cell-based, Canis lupus familiaris; details: dog
[6] = molecular target: Polymerase acidic protein (Influenza A virus (A/Puerto Rico/8/1934(H1N1)), UniProt P03433); test: Inhibition of Influenza A virus RNA-dependent RNA polymerase PA N-terminal endonuclease using [6-FAM]AATCGCAGGCAGCACTC[TAM] substrate and measured over 45 mins by fluorescence based assay
[7] = molecular target: Polymerase acidic protein (Influenza A virus (A/Puerto Rico/8/1934(H1N1))) (UniProt P03433)
[8] = molecular target: Carbonic anhydrase 2 (Homo sapiens) (UniProt P00918); test: Inhibition of recombinant human CA2 expressed in Escherichia coli BL21 at 200 uM incubated for 15 mins using p-Nitrophenyl acetate substrate
[9] = molecular target: Macrophage metalloelastase (Homo sapiens) (UniProt P39900); test: Inhibition of human recombinant MMP12 at 200 uM incubated for 15 mins using OmniMMP fluorogenic substrate by fluorescence based assay
Macrophage metalloelastase (Homo sapiens), sequence (P39900 106-470 limits assumed): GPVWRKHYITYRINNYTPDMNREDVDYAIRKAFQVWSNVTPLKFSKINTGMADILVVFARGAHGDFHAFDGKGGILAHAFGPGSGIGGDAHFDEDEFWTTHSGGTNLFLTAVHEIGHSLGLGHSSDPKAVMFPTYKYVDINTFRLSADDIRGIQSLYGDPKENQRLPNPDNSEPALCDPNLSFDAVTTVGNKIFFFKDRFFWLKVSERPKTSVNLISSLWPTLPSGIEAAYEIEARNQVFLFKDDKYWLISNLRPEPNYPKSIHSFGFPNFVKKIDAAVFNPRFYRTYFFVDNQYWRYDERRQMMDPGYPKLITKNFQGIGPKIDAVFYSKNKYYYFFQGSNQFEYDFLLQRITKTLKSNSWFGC

[10] = molecular target: Methionine aminopeptidase 2 (Homo sapiens) (UniProt P50579); test: Inhibition of recombinant human MetAP2 at 200 uM using Met-AMC as fluorogenic substrate by fluorescence assay
Methionine aminopeptidase 2 (Homo sapiens), sequence (P50579 2-478 limits assumed): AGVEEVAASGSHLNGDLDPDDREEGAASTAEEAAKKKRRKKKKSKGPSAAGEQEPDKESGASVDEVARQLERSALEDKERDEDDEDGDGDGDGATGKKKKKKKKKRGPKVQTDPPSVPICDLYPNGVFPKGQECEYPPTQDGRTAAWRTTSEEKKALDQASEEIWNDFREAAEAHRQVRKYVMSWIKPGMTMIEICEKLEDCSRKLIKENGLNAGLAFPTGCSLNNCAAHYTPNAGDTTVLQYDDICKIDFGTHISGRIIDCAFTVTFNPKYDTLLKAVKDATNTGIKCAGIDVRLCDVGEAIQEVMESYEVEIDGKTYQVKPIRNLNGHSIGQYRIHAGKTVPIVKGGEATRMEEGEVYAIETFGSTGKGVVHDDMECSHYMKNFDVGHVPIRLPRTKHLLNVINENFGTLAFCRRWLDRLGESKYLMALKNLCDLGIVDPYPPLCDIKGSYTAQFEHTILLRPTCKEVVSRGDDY

[11] = molecular target: T1, Arginase-1 (Homo sapiens) (UniProt P05089); test: Inhibition of human Arg1 at 200 uM using thio-arginine substrate incubated for 30 mins by Ellman's reagent based assay
T1 sequence (whole entry): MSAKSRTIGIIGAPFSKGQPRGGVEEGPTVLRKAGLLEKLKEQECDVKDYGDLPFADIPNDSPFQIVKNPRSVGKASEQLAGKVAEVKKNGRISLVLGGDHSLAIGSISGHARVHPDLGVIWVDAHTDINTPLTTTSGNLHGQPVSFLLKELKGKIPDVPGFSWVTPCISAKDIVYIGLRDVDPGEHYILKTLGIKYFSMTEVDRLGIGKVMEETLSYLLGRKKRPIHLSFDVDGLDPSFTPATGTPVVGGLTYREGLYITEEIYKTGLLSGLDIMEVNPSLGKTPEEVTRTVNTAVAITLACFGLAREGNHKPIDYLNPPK

Row | Compound | IC50 ([6]; read-out: IC50) | IC50 ([6]; read-out: pIC50 (converted)) | ΔTm [7] | also measured
1 | O=C(O)/C(O)=C/C(=O)C1(Cc2ccc(Cl)cc2)CCN(Cc2ccccc2)CC1 |  |  |  | EC50 [1]: 7.4 µM; selectivity ratio at 12 h [2]: 35 to 75; CC50 at 12 h [3]: > 800 µM; selectivity ratio at 12 h [4]: 35 to 75; CC50 at 12 h [5]: > 800 µM
2 | O=C(O)c1[nH]c(-c2cccc(-c3nnn[nH]3)c2)cc(=O)c1O | < 2 nM | < 2 nM | 12.9 °C | 
3 | CSc1ccccc1-c1cc(=O)c(O)c(C(=O)O)[nH]1 | 3.2 nM |  | 11.8 °C | 
4 | O=C(O)c1[nH]c(-c2ccccc2)cc(=O)c1O | 5.6 nM |  | 8.5 °C | 
5 | O=C(O)c1[nH]c(-c2ccc(-c3nnn[nH]3)cc2)cc(=O)c1O | < 2 nM | < 2 nM | 14.1 °C | EC50 [1]: 7.7 µM; selectivity ratio at 12 h [2]: > 100; CC50 at 12 h [3]: > 800 µM; selectivity ratio at 12 h [4]: > 100; CC50 at 12 h [5]: > 800 µM
6 | O=C(O)c1[nH]c(-c2ccccc2Oc2ccccc2)cc(=O)c1O | 6 nM |  | 10.4 °C | 
7 | Cc1cccc(-c2cc(=O)c(O)c(C(=O)O)[nH]2)c1 | 4.8 nM |  | 10.7 °C | 
8 | Cc1cc(=O)c(O)c(C(=O)O)[nH]1 |  |  | 11.1 °C | 
9 | O=C(O)c1ccc(-c2cc(=O)c(O)c(C(=O)O)[nH]2)cc1 | < 2 nM | < 2 nM | 11.9 °C | 
10 | Cc1cc(-c2nnn[nH]2)ccc1-c1cc(=O)c(O)c(C(=O)O)[nH]1 | 110 nM | 0.1 nM | 16.5 °C | EC50 [1]: 21.3 µM; selectivity ratio at 12 h [2]: 35 to 75; CC50 at 12 h [3]: > 800 µM; inhibition [8]: inactive; selectivity ratio at 12 h [4]: 35 to 75; inhibition [9]: inactive; inhibition [10]: 44%; inhibition [11]: inactive; CC50 at 12 h [5]: > 800 µM
11 | O=C(O)c1[nH]c(-c2ccc(Oc3ccccc3)cc2)cc(=O)c1O | 25 nM |  | 8.1 °C | 
12 | CCc1ccccc1-c1cc(=O)c(O)c(C(=O)O)[nH]1 | < 2 nM | < 2 nM | 13.1 °C | 
13 | CC(C)c1cccc(-c2cc(=O)c(O)c(C(=O)O)[nH]2)c1 | 6.3 nM |  | 10.1 °C | 
14 | O=C(O)c1[nH]c(-c2cccc(Oc3ccccc3)c2)cc(=O)c1O | 14 nM |  | 9 °C | 
15 | Cc1cc(C(=O)O)ccc1-c1cc(=O)c(O)c(C(=O)O)[nH]1 | 230 nM | 0.251 nM | 15.3 °C | 
16 | Cc1cc(-c2noc(=O)[nH]2)ccc1-c1cc(=O)c(O)c(C(=O)O)[nH]1 | 120 nM | 0.126 nM | 16.3 °C | inhibition [8]: inactive; inhibition [9]: inactive; inhibition [10]: inactive; inhibition [11]: inactive
17 | O=C1c2c(O)c(=O)ccn2N([C@@H]2c3ccccc3SCc3c2ccc(F)c3F)[C@@H]2COCCN12 [BALOXAVIR] |  |  |  | EC50 [1]: 2.2 µM; CC50 at 12 h [3]: > 800 µM; CC50 at 12 h [5]: 20 µM
18 | O=C(O)c1cccc(-c2cc(=O)c(O)c(C(=O)O)[nH]2)c1 | 2.3 nM |  | 11.7 °C | 
19 | O=C(O)c1[nH]c(-c2ccc(-c3nnn[nH]3)cc2C(F)(F)F)cc(=O)c1O | 47 nM | 0.0501 nM | 17.8 °C | EC50 [1]: 11.5 µM; selectivity ratio at 12 h [2]: 35 to 75; CC50 at 12 h [3]: > 800 µM; inhibition [8]: inactive; selectivity ratio at 12 h [4]: 35 to 75; inhibition [9]: inactive; inhibition [10]: inactive; inhibition [11]: inactive; CC50 at 12 h [5]: > 800 µM
20 | CC(C)c1ccccc1-c1cc(=O)c(O)c(C(=O)O)[nH]1 | 3.2 nM |  | 11.6 °C | 
21 | O=C(O)c1[nH]c(-c2ccccc2C(F)(F)F)cc(=O)c1O | < 2 nM | < 2 nM | 13.3 °C | EC50 [1]: 10.4 µM; selectivity ratio at 12 h [2]: 35 to 75; CC50 at 12 h [3]: > 800 µM; selectivity ratio at 12 h [4]: 35 to 75; CC50 at 12 h [5]: > 800 µM
22 | Cc1ccc(-c2cc(=O)c(O)c(C(=O)O)[nH]2)cc1 | 7.2 nM |  | 10.3 °C | 
23 | Cc1ccccc1-c1cc(=O)c(O)c(C(=O)O)[nH]1 |  |  | 13.2 °C | 
24 | COc1ccccc1-c1cc(=O)c(O)c(C(=O)O)[nH]1 | 2.3 nM |  | 11.9 °C | 

— ChEMBL document CHEMBL4334499, “SAR Exploration of Tight-Binding Inhibitors of Influenza Virus PA Endonuclease” (J Med Chem, 2019)
